Reference: ChEMBL document CHEMBL1155442, “Click chemistry approach to new N-substituted aminocyclitols as potential pharmacological chaperones for Gaucher disease” (J Med Chem, 2010)
The source made the active and inactive calls. No cut-off for these calls is given here.

Assays:
Saccharomyces cerevisiae = assay: Inhibition of yeast alpha-glucosidase at 0.1 mM
[1] = Cytotoxicity against human fibroblast at 300 uM after 24 hrs by MTT assay; type: cell-based
[2] = Dissociation constant, pKa of the compound; type: physicochemical
[3] = tested on: Glucosylceramide synthase (Homo sapiens); assay: Inhibition of glucosylceramide synthase in human A549 cells at 250 uM after 35 mins by fluorescence-coupled HPLC analysis
Oryza sativa [4] = assay: Inhibition of rice alpha-glucosidase at 0.1 mM
[5] = target: T1, Beta-galactosidase (Bos taurus) (UniProt Q58D55); assay: Inhibition of bovine liver beta-galactosidase at 0.1 mM
T1 sequence (whole entry): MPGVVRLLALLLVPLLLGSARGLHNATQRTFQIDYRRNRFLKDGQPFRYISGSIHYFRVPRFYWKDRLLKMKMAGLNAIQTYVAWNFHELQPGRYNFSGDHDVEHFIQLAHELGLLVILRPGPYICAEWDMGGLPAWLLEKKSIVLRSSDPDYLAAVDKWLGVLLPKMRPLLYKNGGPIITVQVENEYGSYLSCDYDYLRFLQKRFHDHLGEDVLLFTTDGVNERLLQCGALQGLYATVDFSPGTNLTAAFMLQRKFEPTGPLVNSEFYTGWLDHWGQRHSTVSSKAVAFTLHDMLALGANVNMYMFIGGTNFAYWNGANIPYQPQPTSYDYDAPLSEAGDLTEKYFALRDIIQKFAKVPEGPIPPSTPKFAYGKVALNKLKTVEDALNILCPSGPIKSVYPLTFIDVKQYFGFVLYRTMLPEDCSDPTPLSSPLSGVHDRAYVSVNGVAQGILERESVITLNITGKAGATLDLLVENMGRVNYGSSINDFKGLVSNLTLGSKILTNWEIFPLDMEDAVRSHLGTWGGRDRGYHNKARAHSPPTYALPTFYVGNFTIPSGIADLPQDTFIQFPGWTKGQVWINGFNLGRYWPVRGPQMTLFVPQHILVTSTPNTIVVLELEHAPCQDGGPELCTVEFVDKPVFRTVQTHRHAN

[6] = target: T2, Lysosomal acid glucosylceramidase (Homo sapiens, UniProt P04062); assay: Inhibition of recombinant beta-glucocerebrosidase after 10 mins by fluorimetry
T2 sequence (P04062 whole entry): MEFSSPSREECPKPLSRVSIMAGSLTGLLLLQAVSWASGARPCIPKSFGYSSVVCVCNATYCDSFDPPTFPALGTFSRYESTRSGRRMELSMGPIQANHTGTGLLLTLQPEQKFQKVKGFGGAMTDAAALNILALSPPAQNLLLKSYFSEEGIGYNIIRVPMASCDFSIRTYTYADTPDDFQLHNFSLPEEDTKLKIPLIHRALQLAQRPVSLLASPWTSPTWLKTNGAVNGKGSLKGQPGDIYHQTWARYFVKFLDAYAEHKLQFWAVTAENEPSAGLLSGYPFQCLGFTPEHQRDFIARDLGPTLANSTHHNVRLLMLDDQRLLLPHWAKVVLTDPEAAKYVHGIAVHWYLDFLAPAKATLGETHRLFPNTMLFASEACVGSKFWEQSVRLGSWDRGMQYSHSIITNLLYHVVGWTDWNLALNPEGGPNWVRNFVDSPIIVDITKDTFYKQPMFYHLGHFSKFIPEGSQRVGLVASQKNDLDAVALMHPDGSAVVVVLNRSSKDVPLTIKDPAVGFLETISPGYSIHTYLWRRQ
How it was run: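 Imiglucerase (0.1 mg/mL stock) in McIlvaine buffer, pH 5.2 or 7.4, with 0.2% sodium taurocholate and 0.1% Triton X-100. Preincubated 30 min at 37 °C with or without inhibitor. Then 4 mM 4-methylumbelliferyl-β-D-glucopyranoside added for 10 min at 37 °C. Stopped with glycine/NaOH pH 10.6; 4-MU read at ex 355/em 460 nm. IC50 from % activity vs log[I], at least five concentrations.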

[7] = target: T3, Lysosomal acid glucosylceramidase (Homo sapiens) (UniProt P04062); assay: Inhibition of beta-glucocerebrosidase in human fibroblast at 50 uM after 24 hrs by fluorescence assay
T3 sequence (whole entry): T2 sequence (P04062 whole entry)
How it was run: (§1)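 Wild-type human fibroblasts exposed to compound for 24 h (10, 20 or 50 μM, as listed) with 5 mM substrate. Cellular GCase activity then measured.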

Oryza sativa [8] = assay: Inhibition of rice alpha-galactosidase at 0.1 mM
Prunus dulcis = assay: Inhibition of sweet almond beta-glucosidase at 0.1 mM
[9] = target: T2, Lysosomal acid glucosylceramidase; assay: Inhibition of recombinant beta-glucocerebrosidase at pH 5.2 after 10 mins by fluorimetry
[10] = target: T2, Lysosomal acid glucosylceramidase; assay: Inhibition of recombinant beta-glucocerebrosidase at pH 7.4 after 10 mins by fluorimetry
[11] = target: T3, Lysosomal acid glucosylceramidase (Homo sapiens); assay: Binding affinity to recombinant beta-glucocerebrosidase assessed as enzymatic activity at 100 uM after 20 mins by thermal stabilization assay relative to control
[12] = target: T3, Lysosomal acid glucosylceramidase (Homo sapiens); assay: Binding affinity to recombinant beta-glucocerebrosidase assessed as enzymatic activity at 25 uM after 20 mins by thermal stabilization assay relative to control
How it was run: (§2)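 Recombinant GCase (imiglucerase, 2 mg/mL aliquots) held at pH 7.4 and 48 °C with 0 (control) or 10–150 μM compound. At 20, 40 or 60 min, acetate-phosphate buffer (pH 5.0) and 4 mM 4-methylumbelliferyl β-D-glucoside in McIlvaine pH 5.2 added. Incubated 10 min at 37 °C with 0.1% Triton X-100 and 0.2% taurodeoxycholic acid. Stopped with glycine pH 10.6; 4-MU fluorescence read. Activity expressed relative to enzyme at 37 °C.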

[13] = target: T3, Lysosomal acid glucosylceramidase (Homo sapiens); assay: Binding affinity to recombinant beta-glucocerebrosidase assessed as enzymatic activity at 100 uM after 60 mins by thermal stabilization assay relative to control
[14] = target: T3, Lysosomal acid glucosylceramidase (Homo sapiens); assay: Binding affinity to recombinant beta-glucocerebrosidase assessed as enzymatic activity at 150 uM after 40 mins by thermal stabilization assay relative to control
[15] = target: T3, Lysosomal acid glucosylceramidase (Homo sapiens); assay: Binding affinity to recombinant beta-glucocerebrosidase assessed as enzymatic activity at 50 uM after 60 mins by thermal stabilization assay relative to control
[16] = target: T3, Lysosomal acid glucosylceramidase (Homo sapiens); assay: Binding affinity to recombinant beta-glucocerebrosidase assessed as enzymatic activity at 25 uM after 40 mins by thermal stabilization assay relative to control; how it was run: as §2
[17] = target: T3, Lysosomal acid glucosylceramidase (Homo sapiens); assay: Binding affinity to recombinant beta-glucocerebrosidase assessed as enzymatic activity at 10 uM after 20 mins by thermal stabilization assay relative to control; how it was run: as §2
[18] = Cytotoxicity against human fibroblast after 24 hrs by MTT assay; type: cell-based; details: human fibroblasts
[19] = target: T3, Lysosomal acid glucosylceramidase (Homo sapiens); assay: Binding affinity to recombinant beta-glucocerebrosidase assessed as enzymatic activity at 25 uM after 60 mins by thermal stabilization assay relative to control; how it was run: as §2
[20] = target: T3, Lysosomal acid glucosylceramidase (Homo sapiens); assay: Binding affinity to recombinant beta-glucocerebrosidase assessed as enzymatic activity at 10 uM after 60 mins by thermal stabilization assay relative to control; how it was run: as §2
[21] = target: T3, Lysosomal acid glucosylceramidase (Homo sapiens); assay: Binding affinity to recombinant beta-glucocerebrosidase assessed as enzymatic activity at 50 uM after 40 mins by thermal stabilization assay relative to control
[22] = target: T3, Lysosomal acid glucosylceramidase (Homo sapiens); assay: Binding affinity to recombinant beta-glucocerebrosidase assessed as enzymatic activity at 50 uM after 20 mins by thermal stabilization assay relative to control
[23] = target: T3, Lysosomal acid glucosylceramidase (Homo sapiens); assay: Binding affinity to recombinant beta-glucocerebrosidase assessed as enzymatic activity at 150 uM after 20 mins by thermal stabilization assay relative to control
[24] = target: T3, Lysosomal acid glucosylceramidase (Homo sapiens); assay: Inhibition of beta-glucocerebrosidase in human fibroblast at 10 uM after 24 hrs by fluorescence assay; how it was run: as §1
[25] = target: T3, Lysosomal acid glucosylceramidase (Homo sapiens); assay: Binding affinity to recombinant beta-glucocerebrosidase assessed as enzymatic activity at 100 uM after 40 mins by thermal stabilization assay relative to control
[26] = target: T2, Lysosomal acid glucosylceramidase; assay: Competitive inhibition of beta-glucocerebrosidase at pH 5.2 by Lineweaver-Burke plot analysis
[27] = target: T3, Lysosomal acid glucosylceramidase (Homo sapiens); assay: Binding affinity to recombinant beta-glucocerebrosidase assessed as enzymatic activity at 150 uM after 60 mins by thermal stabilization assay relative to control
[28] = Selectivity index, ratio of CC50 for human fibroblast to Ki for beta-glucocerebrosidase
[29] = target: T3, Lysosomal acid glucosylceramidase (Homo sapiens); assay: Inhibition of beta-glucocerebrosidase in human fibroblast at 20 uM after 24 hrs by fluorescence assay; how it was run: as §1
[30] = target: T3, Lysosomal acid glucosylceramidase (Homo sapiens); assay: Binding affinity to recombinant beta-glucocerebrosidase assessed as enzymatic activity at 10 uM after 40 mins by thermal stabilization assay relative to control; how it was run: as §2

CCCCCCn1cc(CCCN[C@H]2[C@H](O)[C@@H](O)[C@H](O)[C@@H](O)[C@@H]2O)nn1
inhibition (Saccharomyces cerevisiae): inactive
Activity [1]: Non-toxic
pKa [2]: 10.4
inhibition [3]: 30%
inhibition (Oryza sativa [4]): inactive
inhibition [5]: inactive
IC50 [6]: 257 µM
inhibition [7]: < 5%
inhibition (Oryza sativa [8]): inactive
inhibition (Prunus dulcis): inactive
IC50 [9]: 257 µM
IC50 [10]: 44.6 µM

CCCCCCCCCCCCn1cc(CN[C@H]2[C@H](O)[C@@H](O)[C@H](O)[C@@H](O)[C@@H]2O)nn1
fold change (FC) [11]: 3.41
inhibition (Saccharomyces cerevisiae): inactive
pKa [2]: 7.1
fold change (FC) [12]: 2.97
fold change (FC) [13]: 28.7
fold change (FC) [14]: 11.5
fold change (FC) [15]: 24.9
fold change (FC) [16]: 9.42
fold change (FC) [17]: 2.65
CC50 at 24 h [18]: 55 µM
inhibition (Oryza sativa [4]): inactive
fold change (FC) [19]: 23.2
fold change (FC) [20]: 18.7
fold change (FC) [21]: 10.9
inhibition [5]: inactive
IC50 [6]: 0.0302 µM
fold change (FC) [22]: 3.11
fold change (FC) [23]: 3.21
inhibition [7]: Toxic
inhibition [24]: 87%
inhibition (Oryza sativa [8]): inactive
fold change (FC) [25]: 12.8
Ki [26]: 0.06 µM
fold change (FC) [27]: 26.2
Selectivity Index [28]: 916
inhibition (Prunus dulcis): inactive
IC50 [9]: 0.03 µM
inhibition [29]: 90%
IC50 [10]: 0.06 µM
fold change (FC) [30]: 8.48
